# Measurements collected from several papers.
# Compare with care: the assays were run in different laboratories.
# CDK9: Cyclin-dependent kinase 9 (CDK9, Homo sapiens, UniProt P50750)
# CDK1: Cyclin-dependent kinase 1 (CDK1, Homo sapiens, UniProt P06493)
# MAP2K7: Dual specificity mitogen-activated protein kinase kinase 7 (MAP2K7, Homo sapiens, UniProt O14733)
Compound,target,assay,test system,setting,measurement,value
CC(C)(C)c1cnc(CSc2cnc(NC(=O)C3CCN(C(=O)CCCCCN4Cc5cc6c(cc5C4)C(=O)N(C4CCC(=O)NC4=O)C6=O)CC3)s2)o1 (stereo not shown),CDK9,"protein level, degrader, western blot",TC-71,25 nM,inhibition,93.4%
C[C@]1(O)CCCN(c2nc(Nc3ccc(S(=O)(=O)N[C@@H]4CCN(CC5CCN(c6ccc(C7CCC(=O)NC7=O)cc6F)CC5)C[C@H]4F)cc3F)ncc2C(F)(F)F)C1 (stereo partly shown),CDK1,"protein level, degrader, western blot",TOV21G,,Dmax,26%
NC/C(=C\F)COc1cccc(Cn2c(=S)[nH]c(=O)c3[nH]cnc32)c1,"Myeloperoxidase (Mus musculus, UniProt P11247)","enzyme activity, inhibitor",,0.25 µM,remaining activity,9.08%
Cc1cc(O)c(-c2ccc([C@@H](C)CN(C)C)cc2)c2c1[nH]c(=O)c1sccc12,MAP2K7,"enzyme activity, inhibitor",,0.1 µM,inhibition,4.47%
C[C@H]1CN(CC2CCN(c3ccc(C4CCC(=O)NC4=O)cc3F)CC2)CC[C@H]1NS(=O)(=O)c1ccc(Nc2ncc(C(F)(F)F)c(N3CCC[C@](C)(O)C3)n2)c(F)c1 (stereo partly shown),CDK1,"protein level, degrader, western blot",TOV21G,,Dmax,40%
COc1ccc2oc(-c3ccc4nc(N)oc4c3)c/c(=N\c3ccccc3NC(=O)CCN)c2c1,"5'-AMP-activated protein kinase catalytic subunit alpha-2 (PRKAA2, Homo sapiens, UniProt P54646)",binding,,1 µM,remaining binding,103%
C1=C/COCc2cc(ccc2OCCN2CCCC2)Nc2nccc(n2)-c2cccc(c2)COC/1,MAP2K7,cell-free assay,,0.1 µM,remaining signal,73%
CCCCC(=O)Nc1ccc(-c2ccc3ncn(CCC)c(=O)c3c2)cn1,"Ankyrin repeat and protein kinase domain-containing protein 1 (ANKK1, Homo sapiens, UniProt Q8NFD2)","binding, competition with immobilised ligand",,0.5 µM,remaining binding,100%
CCN(CC)CCNC(=O)c1ccc(NCN2C(=O)NC(c3ccccc3)(c3ccccc3)C2=O)cc1,"Mitogen-activated protein kinase 3 (MAPK3, Homo sapiens, UniProt P27361)","enzyme activity, inhibitor, ADP detection",,10 µM,inhibition,43.6%
CC(C)(C)c1cnc(CSc2cnc(NC(=O)C3CCN(C(=O)CCCCCCCCCN4Cc5cc6c(cc5C4)C(=O)N(C4CCC(=O)NC4=O)C6=O)CC3)s2)o1 (stereo not shown),CDK9,"protein level, degrader, western blot",TC-71,25 nM,inhibition,91.8%
Cc1cc2c(C(N)=O)c(N)n(-c3c(C)ccc(O)c3C)c2nc1C,"Proto-oncogene tyrosine-protein kinase Src (SRC, Homo sapiens, UniProt P12931)","enzyme activity, inhibitor, TR-FRET",,10 µM,inhibition,101%
CC(C)(C)c1cnc(CSc2cnc(NC(=O)C3CCN(C(=O)CCCCCCN4Cc5cc6c(cc5C4)C(=O)N(C4CCC(=O)NC4=O)C6=O)CC3)s2)o1 (stereo not shown),CDK9,"protein level, degrader, western blot",TC-71,25 nM,inhibition,95.8%
C#Cc1cc(-c2cc(Nc3nc(N[C@@H](C)c4ccc(F)cn4)ncc3Cl)n[nH]2)ccc1C=O,"Phosphorylase b kinase gamma catalytic chain, skeletal muscle/heart isoform (PHKG1, Homo sapiens, UniProt Q16816)","enzyme activity, inhibitor",,0.2 µM,inhibition,80.2%
